Assay results taken from ChEMBL document CHEMBL1145524, “Structure-based activity prediction for an enzyme of unknown function” (Nature, 2007).

Columns and labels:
[1] = biological target: T1, Adenosylhomocysteinase (Thermotoga maritima (strain ATCC 43589 / MSB8 / DSM 3109 / JCM 10099)) (UniProt O51933); experiment: (§1) Activity of Thermotoga maritima S-adenosyl-L-homocysteine hydrolase Tm0172 assessed as homocysteine hydrolysis
T1 sequence (whole entry): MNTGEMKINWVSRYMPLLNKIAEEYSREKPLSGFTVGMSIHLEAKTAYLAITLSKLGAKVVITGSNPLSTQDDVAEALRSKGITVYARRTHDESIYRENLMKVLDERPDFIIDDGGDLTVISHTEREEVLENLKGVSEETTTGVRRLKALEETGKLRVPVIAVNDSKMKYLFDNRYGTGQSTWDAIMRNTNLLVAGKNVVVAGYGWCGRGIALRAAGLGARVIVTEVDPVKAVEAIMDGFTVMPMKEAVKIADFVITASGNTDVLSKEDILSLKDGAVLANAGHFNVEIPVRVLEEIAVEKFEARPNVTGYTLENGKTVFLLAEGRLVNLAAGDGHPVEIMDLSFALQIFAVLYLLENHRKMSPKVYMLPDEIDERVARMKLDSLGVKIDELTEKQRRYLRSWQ
In short: (§2)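 Tm0172 expressed in E. coli (arabinose induction), heat-treated 65 °C and purified on chelating Sepharose as His-tagged protein. Assay: 100 mM HEPES pH 8.0, 1.0 mM DTNB, 1.0 mM EDTA, 13 μM Tm0172, substrate up to 10 mM, 30 °C. kcat and kcat/Km obtained by fitting initial velocities to the Michaelis–Menten equation.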

[2] = substrate: CSC[C@H]1O[C@@H](n2cnc3c(N)ncnc32)[C@H](O)[C@@H]1O; experiment: (§3) Activity of Thermotoga maritima S-adenosyl-homocysteine deaminase Tm0936 assessed as ammonia production
In short: (§4)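 Recombinant Tm0936 was expressed in E. coli, heat-treated at 65 °C, then purified by anion exchange and gel filtration (Zn-containing). Ammonia release was coupled to glutamate dehydrogenase, with NADH loss read at 340 nm. Assay: 100 mM HEPES pH 8.0, 7.4 mM α-ketoglutarate, 0.4 mM NADH, 6 units GDH, 30 °C. kcat and kcat/Km came from fitting initial velocities versus substrate concentration.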

[3] = substrate: C[S+](CC[C@H](N)C(=O)[O-])C[C@H]1O[C@@H](n2cnc3c(N)ncnc32)[C@H](O)[C@@H]1O; experiment: as §3; in short: as §4
[4] = substrate: Nc1ncnc2c1ncn2[C@@H]1O[C@H](CO)[C@@H](O)[C@H]1O; experiment: as §3; in short: as §4
[5] = substrate: Nc1ncnc2c1ncn2[C@@H]1O[C@H](COP(=O)(O)O)[C@@H](O)[C@H]1O; experiment: as §3; in short: as §4
[6] = substrate: Nc1ncnc2c1ncn2[C@@H]1O[C@H](CSCC[C@H](N)C(=O)O)[C@@H](O)[C@H]1O; experiment: as §3; in short: as §4
[7] = substrate: CSC[C@H]1O[C@@H](n2cnc3c(N)ncnc32)[C@H](O)[C@@H]1O; experiment: (§5) Ratio of Kcat to Km for Thermotoga maritima S-adenosyl-homocysteine deaminase Tm0936 assessed as ammonia production; in short: as §4
[8] = substrate: Nc1ncnc2c1ncn2[C@@H]1O[C@H](CO)[C@@H](O)[C@H]1O; experiment: as §5; in short: as §4
[9] = substrate: Nc1ncnc2c1ncn2[C@@H]1O[C@H](CSCC[C@H](N)C(=O)O)[C@@H](O)[C@H]1O; experiment: as §5; in short: as §4
[10] = substrate: Nc1ncnc2c1ncn2[C@@H]1O[C@H](CSCC[C@H](N)C(=O)O)[C@@H](O)[C@H]1O; experiment: as §1; in short: as §2
[11] = substrate: Nc1ncnc2c1ncn2[C@@H]1O[C@H](CSCC[C@H](N)C(=O)O)[C@@H](O)[C@H]1O; experiment: Ratio of Kcat to Km for Thermotoga maritima S-adenosyl-L-homocysteine hydrolase Tm0172 assessed as homocysteine hydrolysis; in short: as §2

Nc1ncnc2c1ncn2[C@@H]1O[C@H](CSCC[C@H](N)C(=O)O)[C@@H](O)[C@H]1O
kcat [1]: 0.004 s⁻¹

B1: 5-methylthioadenosine/S-adenosylhomocysteine deaminase (Thermotoga maritima (strain ATCC 43589 / MSB8 / DSM 3109 / JCM 10099)), Q9X034 (protein)
chain: MIIGNCLILKDFSSEPFWGAVEIENGTIKRVLQGEVKVDLDLSGKLVMPALFNTHTHAPMTLLRGVAEDLSFEEWLFSKVLPIEDRLTEKMAYYGTILAQMEMARHGIAGFVDMYFHEEWIAKAVRDFGMRALLTRGLVDSNGDDGGRLEENLKLYNEWNGFEGRIFVGFGPHSPYLCSEEYLKRVFDTAKSLNAPVTIHLYETSKEEYDLEDILNIGLKEVKTIAAHCVHLPERYFGVLKDIPFFVSHNPASNLKLGNGIAPVQRMIEHGMKVTLGTDGAASNNSLNLFFEMRLASLLQKAQNPRNLDVNTCLKMVTYDGAQAMGFKSGKIEEGWNADLVVIDLDLPEMFPVQNIKNHLVHAFSGEVFATMVAGKWIYFDGEYPTIDSEEVKRELARIEKELYSS
Km [2]: 44 µM | kcat [2]: 7.2 s⁻¹ | kcat [3]: 1 10^-3/s | Km [4]: 250 µM | kcat [4]: 2.3 s⁻¹ | kcat [5]: 1 10^-3/s | Km [6]: 210 µM | kcat [6]: 12.2 s⁻¹ | kcat/Km [7]: 1.5 10^5/M/s | kcat/Km [8]: 9.2 10^3/M/s | kcat/Km [9]: 5.8 10^4/M/s

B2: Adenosylhomocysteinase (Thermotoga maritima (strain ATCC 43589 / MSB8 / DSM 3109 / JCM 10099)), O51933 (protein)
chain: MNTGEMKINWVSRYMPLLNKIAEEYSREKPLSGFTVGMSIHLEAKTAYLAITLSKLGAKVVITGSNPLSTQDDVAEALRSKGITVYARRTHDESIYRENLMKVLDERPDFIIDDGGDLTVISHTEREEVLENLKGVSEETTTGVRRLKALEETGKLRVPVIAVNDSKMKYLFDNRYGTGQSTWDAIMRNTNLLVAGKNVVVAGYGWCGRGIALRAAGLGARVIVTEVDPVKAVEAIMDGFTVMPMKEAVKIADFVITASGNTDVLSKEDILSLKDGAVLANAGHFNVEIPVRVLEEIAVEKFEARPNVTGYTLENGKTVFLLAEGRLVNLAAGDGHPVEIMDLSFALQIFAVLYLLENHRKMSPKVYMLPDEIDERVARMKLDSLGVKIDELTEKQRRYLRSWQ
Km [10]: 21 µM | kcat/Km [11]: 1.1 10^2/M/s
